# ChEMBL document CHEMBL1146312, “Synthesis of OSW saponin analogs with modified sugar residues and their antiproliferative activities” (Bioorg Med Chem Lett, 2007)
# pIC50: −log10 of the molar value.
# What was measured:
# Format in all cases: functional, cell-based
# HeLa = test: Antiproliferative activity against human HeLa cells
# How it was run: (§1)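 Proliferation of human RKO colon carcinoma, Jurkat T-cell leukemia and HeLa cervical cancer cells was followed by [3H]-thymidine incorporation. IC50 values were taken from this read-out.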
# Jurkat = test: Antiproliferative activity against human Jurkat cells; how it was run: as §1
# RKO = test: Antiproliferative activity against human RKO cells; how it was run: as §1
SMILES,pIC50 (HeLa),pIC50 (Jurkat),pIC50 (RKO)
CCCCCCCCCCCCOC(=O)[C@@H](C)[C@@]1(O)[C@@H](O[C@@H]2OC[C@H](O)[C@H](O)[C@H]2OC(C)=O)C[C@H]2[C@@H]3CC=C4C[C@@H](O)CC[C@]4(C)[C@H]3CC[C@@]21C,5.92,7.11,–
C=CCO[C@@H]1[C@@H](OC(C)=O)[C@H](O[C@H]2C[C@H]3[C@@H]4CC=C5C[C@@H](O)CC[C@]5(C)[C@H]4CC[C@]3(C)[C@@]2(O)[C@H](C)C(=O)OCCCCCCCCCCCC)OC[C@@H]1O,5.96,–,5.77
CCCCCCCCCCCCOC(=O)[C@@H](C)[C@@]1(O)[C@@H](O[C@@H]2OC[C@H](O)[C@H](O[C@@H]3OC[C@@H](O)[C@H](O)[C@H]3OC(=O)c3ccc(OC)cc3)[C@H]2OC(C)=O)C[C@H]2[C@@H]3CC=C4C[C@@H](O)CC[C@]4(C)[C@H]3CC[C@@]21C,7.15,7.82,9.15
